TAAR1 agonist: human TAAR1 agonism | 0.99% of 360,000 active | CHO RD-HGA16 TAAR1, Fluo-8 calcium fluorescence; vehicle wells 0%, saturating PEA agonist 100% | activation, % at 3 µM;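 active = activation above the mean activation of all test compounds in the run plus 3 SD, cut at about 38% in these data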
Target sequence (Q96RJ0 whole entry, looked up): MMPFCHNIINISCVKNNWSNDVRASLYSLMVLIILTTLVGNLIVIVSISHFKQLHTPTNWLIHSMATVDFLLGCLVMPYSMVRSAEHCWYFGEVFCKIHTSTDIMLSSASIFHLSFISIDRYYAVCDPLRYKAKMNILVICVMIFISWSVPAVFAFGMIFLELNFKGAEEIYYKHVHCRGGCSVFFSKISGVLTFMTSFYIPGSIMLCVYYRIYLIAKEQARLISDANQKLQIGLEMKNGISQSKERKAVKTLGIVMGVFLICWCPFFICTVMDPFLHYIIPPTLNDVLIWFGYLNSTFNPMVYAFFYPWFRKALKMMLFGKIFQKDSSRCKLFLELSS
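Assay system – CHO-derived RD-HGA16 cells with stable Gα16 and human TAAR1 · Compound dosing – one-point dosing at 3 µM (nominal) · Incubation – 17-24 h seeding, 75 min 37 °C dye, 30 min RT · Measured by – kinetic Fluo-8 calcium fluorescence · Control set – DMSO vehicle as 0%, PEA at EC100 as 100% · Repeats – single well for each compound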
TAAR1 antag: antagonists of human TAAR1; Q96RJ0; CHO RD-HGA16 TAAR1, Fluo-8 calcium fluorescence, antagonist; inhibition, % at 3 µM; 1.5% of 360,000 active;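 active = inhibition above a per-plate cutoff, the mean inhibition of test compounds on that plate plus 3 SD, cut at about 49% in these data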;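 note: 0% = DMSO plus EC80 beta-PEA response and 100% = DMSO alone without agonist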
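Assay system: RD-HGA16 CHO cells with stable hTAAR1 and Gα16 / Reagent: EC80 β-phenethylamine stimulus / Doses: 3 µM, single point / Timing: dye loading 75 min at 37 °C, then 30 min room temperature / Measured by: Fluo-8 intracellular calcium dye fluorescence, real-time kinetic reads / Controls: vehicle wells and EC80 agonist wells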
HCV NS3 hel inh: blocks Hepatitis C virus NS3 helicase unwinding; NS3 helicase DNA unwinding, Cy5 molecular beacon fluorescence; inhibition, % at 10.9 µM; 0.56% of 290,000 active; AID 1800;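 active = inhibition above the mean of all tested compounds plus 3 SD, set per campaign, cut at about 35% in these data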;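 note: 0% = DMSO wells and 100% = thioflavine S control wells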
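Measured by: Cy5 fluorescence, 0 and 60 min reads / Assay system: NS3 helicase fragment of HCV / Control set: low DMSO, high thioflavine S at 110 µM / Times: 1 h reaction at 25 °C, ATP-initiated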
HCV core dimer: blocks dimerization of HCV core protein. TR-FRET GST/Flag-core106 dimerization, 1536-well. inhibition, % at 5 µM. 0.33% of 300,000 active. AID 1899;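 active = inhibition above the mean of all tested compounds plus 3 SD, set per screening campaign, cut at about 45% in these data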
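Material: GST/Flag-tagged HCV core106 proteins. Incubation: 4 h, 22.5 °C incubation. Read-out basis: inhibition (%) from 671 over 617 nm ratio. Measured by: TR-FRET, excitation 340 nm, emission 617 and 671 nm.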
rCAG RNA binder: binds r(CAG) RNA repeats | r(CAG) RNA repeat, TO-PRO-1 dye displacement fluorescence | inhibition, % at 3 µM | 1.3% of 370,000 active;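 active = inhibition above the plate cutoff, the mean of all test compounds on that plate plus 3 SD, cut at about 35% in these data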;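 note: 0% = DMSO alone and 100% = 100 µM mitoxantrone as full dye displacement; higher means more dye released from RNA so lower well fluorescence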
rCAG bind conf: r(CAG) RNA repeat binding, confirmation | shares compounds with rCAG RNA binder | TO-PRO-1 dye displacement fluorescence | inhibition, % at 3 µM | 70% of 4,300 active | AID 652065;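 active = inhibition above a per-plate cutoff, the mean inhibition of sample wells plus 3 SD, cut at about 35% in these data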;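 note: loss of TO-PRO-1 fluorescence as compound displaces dye from 1x1 AA loop RNA; 0% = DMSO only wells and 100% = 100 µM mitoxantrone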
DNA CAG counter: counter-screen for rCAG RNA binders: DNA CAG dye complex inhibitors | shares compounds with rCAG RNA binder | d(CAG) DNA oligo TO-PRO-1 dye displacement, fluorescence | inhibition, % at 3 µM | 94% of 4,300 active | AID 652068;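 active = inhibition above its plate's cutoff, the mean test-well inhibition plus 3 SD, cut at about 4.8% in these data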;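 note: 0% = DNA dye mix with DMSO and 100% = 100 µM mitoxantrone; hits displace the dye from DNA and so lower well fluorescence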
Starred values were filed as active, the others as inactive; x = no result given. In the library only some 3.7% were active in any assay of this set; here they are far more common.

SMILES	TAAR1 agonist	TAAR1 antag	HCV NS3 hel inh	HCV core dimer	rCAG RNA binder	rCAG bind conf	DNA CAG counter
Nn1c(SCc2ccc(Br)cc2)nnc1-c1n[nH]c2c1CCC2	x	x	x	x	0	x	x
COC(=O)[C@]12C[C@H](CC(=O)N3CCSCC3)C(=O)N(CCC3=CCCCC3)C1=C[C@H](C(C)C)O[C@@H]2C1CC1	x	x	x	x	1	x	x
CCCCN(Cc1ccccc1)S(=O)(=O)c1ccc2[nH]c(=O)oc2c1	13	49*	19	11	39*	29	8.0*
COc1cc(/C=C2/S/C(=N/S(=O)(=O)c3ccccc3)NC2=O)c([N+](=O)[O-])cc1OC	0	-4	15	-8	78*	77*	41*
Cc1ccc(CNC(=O)C2CC(c3ccccc3C(F)(F)F)=NO2)o1 (stereo not drawn)	2	8	x	-3	38*	5	3
CC(=O)C1(C(=O)NCc2ccccc2)CC(c2ccccn2)=NO1 (stereo not drawn)	x	x	x	x	5	x	x
O=C(CNC(=O)C(c1ccccc1)c1ccccc1)N/N=C/c1ccc(O)c([N+](=O)[O-])c1	1	7	4	-3	44*	22	4.7*
CCOc1ccc2[nH]c3c(NCCO)ncnc3c2c1	4	-2	18	x	5	x	x
COc1ccc(/C=N\NC(=O)c2cc(O)c(O)c(O)c2)cc1CN1CCN(c2ccc(F)cc2)CC1	1	6	-12	1	41*	45*	20*
COc1ccc(S(=O)(=O)Nc2cc(Sc3ncn[nH]3)c(O)c3ccccc23)cc1	43*	19	7	x	43*	24	9.8*
Cc1ccc(S(=O)(=O)N2CCCC2C(=O)N2CCN(c3ccccc3)CC2)cc1 (stereo not drawn)	x	x	x	x	-1	x	x
COCCCNC(=O)[C@H]1O[C@@H](n2cnc3c(=O)[nH]c(N)nc32)[C@H](O)[C@@H]1O	1	-12	x	x	1	x	x
COc1cc(/C=N/NC(=O)c2cc(-c3ccccc3)nc3ccccc23)ccc1O	11	35	-12	-10	19	x	x
CC(C)N(Cc1c(O)ccc2c(=O)c(-c3ccc(Cl)cc3)coc12)C(C)C	-1	2	9	45	42*	18	10*
Cc1nn(-c2ccccc2)c(Cl)c1/C=N/Nc1ccc(S(=O)(=O)Nc2ccccc2C(=O)O)cc1[N+](=O)[O-]	14	10	10	19	52*	92*	65*
O=C(Nc1ccccc1C(=O)O)c1cccc(NC(=O)c2ccccc2Br)c1	1	-37	0	13	48*	33	9.5*
Cc1c(CCC(=O)O)c(=O)oc2cc3occ(-c4ccc(F)cc4)c3cc12	12	-2	15	17	47*	44*	12*
C=CCN1[C@@H](C)COc2cccc(F)c2S1(=O)=O	x	x	x	x	0	x	x
CC(=O)N1CCc2cc(S(=O)(=O)NC3CCN(C(=O)CCl)CC3)ccc21	x	x	x	x	2	x	x
Cc1ccc(C)c(S(=O)(=O)C(C#N)c2nc3ccccc3nc2N2CC(C)OC(C)C2)c1 (stereo not drawn)	15	-7	12	12	38*	75*	41*
O=C(COc1ccccc1Cl)Nc1ccccc1C(=O)Nc1cccc(C(=O)O)c1	1	2	-1	-5	40*	23	2
Cc1ccc([C@@H]2CC=C(C(=O)O)[C@H](c3ccc(F)cc3)N2S(=O)(=O)c2ccccc2C)cc1	0	-16	x	x	70*	60*	23*
CCOc1ccc(Nc2ccc(N)c(S(=O)(=O)O)c2)cc1	0	4	x	x	55*	52*	18*
c1ccc2c(c1)CC(N1CCCCC1)c1ccccc1S2 (stereo not drawn)	-2	-17	x	1	0	x	x
Cc1ccccc1CN1CCCCC(NC(=O)c2ccccc2)C1=O (stereo not drawn)	x	x	x	x	2	x	x
SMILES	TAAR1 agonist	TAAR1 antag	HCV NS3 hel inh	HCV core dimer	rCAG RNA binder	rCAG bind conf	DNA CAG counter
COc1cc(/C=C2\SC(=Nc3ccc(F)cc3)N(c3ccc(F)cc3)C2=O)ccc1OCC(=O)O	x	x	8	7	x	x	x
O=c1oc2c(-c3ccc([N+](=O)[O-])cc3)cc(O)cc2s1	7	-18	20	-4	40*	9	7.7*
CC(=C/c1ccccc1)/C=N/NC(=O)c1ccc2nc[nH]c2c1	8	-10	-5	-4	1	x	x
COCCCN1C(=O)c2ccc(C(=O)OCC(=O)NCCc3ccccc3)cc2C1=O	0	3	-7	-2	-1	x	x
CC[C@H](CCCc1ccc(F)cc1)CN(Cc1ccc(OC)cc1)S(=O)(=O)c1ccc(C)cc1	x	x	x	x	4	x	x
CN1CCN(C2=Cc3ccccc3Sc3cc(F)c(F)cc32)CC1	37	-5	-72	1	-2	x	x
O=C(Nc1ccc(F)cc1)Nc1c(-c2ccc(C(F)(F)F)cc2)nc2ncccn12	x	x	x	x	18	x	x
Cc1noc(NS(=O)(=O)c2ccc(NC(=O)/C=C/c3ccccc3)cc2)c1C	2	-7	x	x	39*	37*	6.7*
CCC(NC(=O)c1ccc2c(ccn2Cc2cccc(-c3ccccc3C(=O)O)c2)c1)c1ccccc1 (stereo not drawn)	x	x	x	x	49*	48*	18*
Cc1sc2ncnc(N3CCC(C(=O)Nc4ccc(Cl)c(Cl)c4)CC3)c2c1C	16	24	x	x	5	x	x
Cc1c(COc2ccc3ccccc3c2)nnn1CC(=O)NS(=O)(=O)c1ccccc1C(F)(F)F	1	-24	x	x	70*	64*	26*
N#Cc1c(C(F)(F)F)cc(-c2ccco2)nc1SCc1ccccn1	0	1	19	5	37*	19	5.3*
COCCCN1C(=O)[C@H](CC(=O)NCC23CC4CC(CC(C4)C2)C3)[C@]2(C(=O)OC)CCCCC=C12	x	x	x	x	0	x	x
COc1ccc(/C=C/C(=O)Nc2ccc(S(=O)(=O)Nc3onc(C)c3C)cc2)cc1OC	0	-7	13	-5	39*	38*	11*
COc1cccc(C(=O)N[C@@H](Cc2cccnc2)C(=O)N2CCC[C@H]2C(=O)NCc2ccccc2)c1	0	-6	x	x	-1	x	x
CC(=O)NS(=O)(=O)c1ccc(N=c2ssc3c2-c2cc(C)c(C)cc2NC3(C)C)cc1	5	8	13	-5	75*	59*	25*
Cc1ccc(C(=O)NC2CCCC2)cc1S(=O)(=O)N1CCCCC1	-1	-13	-8	1	-5	x	x

Screening results as filed in PubChem.
